“And” between values parts separate entries of the source, which are not always exact repeats. Equal entries are not always repeated.
Test system: Fibroblast
Experiment: Multiplex assay against human fibroblast
Type: toxicity, cell-based
Summary of the method: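 Compound was added to live cells that had been stained at seeding with Hoechst33342, BioTracker Green Microtubule Cytoskeleton Dye, MitoTracker Red and Annexin V Alexa Fluor 680, and imaging followed on a CQ1 microscope at 37°C and 5% CO2. CellPathfinder machine-learning gating divided cells into Hoechst high-intensity objects or normal cells, normal cells into healthy, pyknosed or fragmented nuclei, and pyknosed cells into mitotic or apoptotic. Tubulin, mitochondrial-mass and membrane-permeability phenotypes are per cents of healthy-nucleus cells.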

[1] = 12 h, 1 µM, compound concentration 1 uM
[2] = 12 h, 10 µM, compound concentration 10 uM
[3] = 24 h, 1 µM, compound concentration 1 uM
[4] = 24 h, 10 µM, compound concentration 10 uM
[5] = 48 h, 1 µM, compound concentration 1 uM
[6] = 48 h, 10 µM, compound concentration 10 uM

SMILES: CN1CCC(C(=O)c2cccc(NC(=O)c3c(F)cc(F)cc3F)n2)CC1
- Population Apoptotic (%) [1]: 28% and 40%
- Population Fragmented Nuclei (%) [1]: 16% and 28%
- Population Healthy Nuclei (%) [1]: 64% and 53%
- Population Hoechst High Intensity Objects (%) [1]: 3% and 2%
- Population Membrane Permeable-Phenotype (%) [1]: 1% and 5%
- Population Mitochondria Different-Phenotype (%) [1]: 4% and 10%
- Population Mitotic Cells (%) [1]: 71% and 60%
- Population Normal (%) [1]: 96% and 97%
- Population Pyknosed Nuclei (%) [1]: 18%
- Population Tubulin-Different-Phenotype (%) [1]: 28% and 43%
- Total Cell Count [1]: 153 and 142
- Population Apoptotic (%) [2]: 32% and 36%
- Population Fragmented Nuclei (%) [2]: 12% and 23%
- Population Healthy Nuclei (%) [2]: 74% and 54%
- Population Hoechst High Intensity Objects (%) [2]: 4%
- Population Membrane Permeable-Phenotype (%) [2]: 1% and 6%
- Population Mitochondria Different-Phenotype (%) [2]: 7% and 6%
- Population Mitotic Cells (%) [2]: 67% and 63%
- Population Normal (%) [2]: 95%
- Population Pyknosed Nuclei (%) [2]: 13% and 22%
- Population Tubulin-Different-Phenotype (%) [2]: 42% and 63%
- Total Cell Count [2]: 266 and 142
- Population Apoptotic (%) [3]: 45% and 40%
- Population Fragmented Nuclei (%) [3]: 12% and 34%
- Population Healthy Nuclei (%) [3]: 74% and 43%
- Population Hoechst High Intensity Objects (%) [3]: 1%
- Population Membrane Permeable-Phenotype (%) [3]: 0% and 6%
- Population Mitochondria Different-Phenotype (%) [3]: 2% and 10%
- Population Mitotic Cells (%) [3]: 55% and 59%
- Population Normal (%) [3]: 98%
- Population Pyknosed Nuclei (%) [3]: 12% and 21%
- Population Tubulin-Different-Phenotype (%) [3]: 21% and 45%
- Total Cell Count [3]: 156 and 148
- Population Apoptotic (%) [4]: 54% and 37%
- Population Fragmented Nuclei (%) [4]: 13% and 30%
- Population Healthy Nuclei (%) [4]: 71% and 50%
- Population Hoechst High Intensity Objects (%) [4]: 3% and 2%
- Population Membrane Permeable-Phenotype (%) [4]: 0% and 5%
- Population Mitochondria Different-Phenotype (%) [4]: 6% and 8%
- Population Mitotic Cells (%) [4]: 45% and 62%
- Population Normal (%) [4]: 96% and 97%
- Population Pyknosed Nuclei (%) [4]: 14% and 19%
- Population Tubulin-Different-Phenotype (%) [4]: 37% and 65%
- Total Cell Count [4]: 258 and 153
- Population Apoptotic (%) [5]: 71% and 56%
- Population Fragmented Nuclei (%) [5]: 16% and 42%
- Population Healthy Nuclei (%) [5]: 74% and 46%
- Population Hoechst High Intensity Objects (%) [5]: 3% and 2%
- Population Membrane Permeable-Phenotype (%) [5]: 0% and 5%
- Population Mitochondria Different-Phenotype (%) [5]: 1% and 5%
- Population Mitotic Cells (%) [5]: 28% and 43%
- Population Normal (%) [5]: 96% and 97%
- Population Pyknosed Nuclei (%) [5]: 8% and 10%
- Population Tubulin-Different-Phenotype (%) [5]: 25% and 67%
- Total Cell Count [5]: 164 and 156
- Population Apoptotic (%) [6]: 71% and 54%
- Population Fragmented Nuclei (%) [6]: 17% and 36%
- Population Healthy Nuclei (%) [6]: 71% and 55%
- Population Hoechst High Intensity Objects (%) [6]: 5% and 3%
- Population Membrane Permeable-Phenotype (%) [6]: 0% and 3%
- Population Mitochondria Different-Phenotype (%) [6]: 7% and 3%
- Population Mitotic Cells (%) [6]: 28% and 45%
- Population Normal (%) [6]: 94% and 96%
- Population Pyknosed Nuclei (%) [6]: 10% and 7%
- Population Tubulin-Different-Phenotype (%) [6]: 40% and 69%
- Total Cell Count [6]: 272 and 152

SMILES: COc1c(C)cc(NC(=O)c2nn(Cc3ccc(F)cc3)c3c2CN(C(=O)c2ccc[nH]2)C[C@]3(C)C(N)=O)cc1C
- Population Apoptotic (%) [1]: 42% and 46%
- Population Fragmented Nuclei (%) [1]: 21% and 16%
- Population Healthy Nuclei (%) [1]: 58% and 51%
- Population Hoechst High Intensity Objects (%) [1]: 2% and 3%
- Population Membrane Permeable-Phenotype (%) [1]: 1% and 6%
- Population Mitochondria Different-Phenotype (%) [1]: 18% and 11%
- Population Mitotic Cells (%) [1]: 57% and 53%
- Population Normal (%) [1]: 97% and 96%
- Population Pyknosed Nuclei (%) [1]: 20% and 31%
- Population Tubulin-Different-Phenotype (%) [1]: 64% and 72%
- Total Cell Count [1]: 95 and 86
- Population Apoptotic (%) [2]: 47% and 52%
- Population Fragmented Nuclei (%) [2]: 12% and 29%
- Population Healthy Nuclei (%) [2]: 58% and 38%
- Population Hoechst High Intensity Objects (%) [2]: 1% and 2%
- Population Membrane Permeable-Phenotype (%) [2]: 0% and 6%
- Population Mitochondria Different-Phenotype (%) [2]: 25% and 30%
- Population Mitotic Cells (%) [2]: 52% and 47%
- Population Normal (%) [2]: 98% and 97%
- Population Pyknosed Nuclei (%) [2]: 29% and 32%
- Population Tubulin-Different-Phenotype (%) [2]: 90%
- Total Cell Count [2]: 166 and 115
- Population Apoptotic (%) [3]: 66% and 48%
- Population Fragmented Nuclei (%) [3]: 25% and 31%
- Population Healthy Nuclei (%) [3]: 61% and 38%
- Population Hoechst High Intensity Objects (%) [3]: 3% and 6%
- Population Membrane Permeable-Phenotype (%) [3]: 1% and 8%
- Population Mitochondria Different-Phenotype (%) [3]: 17%
- Population Mitotic Cells (%) [3]: 33% and 51%
- Population Normal (%) [3]: 96% and 93%
- Population Pyknosed Nuclei (%) [3]: 12% and 30%
- Population Tubulin-Different-Phenotype (%) [3]: 45% and 67%
- Total Cell Count [3]: 96 and 95
- Population Apoptotic (%) [4]: 65% and 43%
- Population Fragmented Nuclei (%) [4]: 14% and 30%
- Population Healthy Nuclei (%) [4]: 64% and 47%
- Population Hoechst High Intensity Objects (%) [4]: 3% and 4%
- Population Membrane Permeable-Phenotype (%) [4]: 0% and 8%
- Population Mitochondria Different-Phenotype (%) [4]: 47% and 26%
- Population Mitotic Cells (%) [4]: 34% and 56%
- Population Normal (%) [4]: 96% and 95%
- Population Pyknosed Nuclei (%) [4]: 20% and 21%
- Population Tubulin-Different-Phenotype (%) [4]: 90% and 82%
- Total Cell Count [4]: 159 and 110
- Population Apoptotic (%) [5]: 87% and 70%
- Population Fragmented Nuclei (%) [5]: 29% and 34%
- Population Healthy Nuclei (%) [5]: 61% and 45%
- Population Hoechst High Intensity Objects (%) [5]: 7% and 5%
- Population Membrane Permeable-Phenotype (%) [5]: 0% and 10%
- Population Mitochondria Different-Phenotype (%) [5]: 10%
- Population Mitotic Cells (%) [5]: 12% and 29%
- Population Normal (%) [5]: 92% and 94%
- Population Pyknosed Nuclei (%) [5]: 8% and 19%
- Population Tubulin-Different-Phenotype (%) [5]: 45% and 69%
- Total Cell Count [5]: 99 and 91
- Population Apoptotic (%) [6]: 60% and 77%
- Population Fragmented Nuclei (%) [6]: 22% and 41%
- Population Healthy Nuclei (%) [6]: 60% and 51%
- Population Hoechst High Intensity Objects (%) [6]: 4% and 2%
- Population Membrane Permeable-Phenotype (%) [6]: 0% and 3%
- Population Mitotic Cells (%) [6]: 39% and 22%
- Population Normal (%) [6]: 95% and 97%
- Population Pyknosed Nuclei (%) [6]: 17% and 7%
- Population Tubulin-Different-Phenotype (%) [6]: 92% and 75%
- Total Cell Count [6]: 166 and 122

SMILES: CSc1ccccc1N1CCN(CCCCCC(=O)NC2CCCc3ccccc32)CC1.Cl (stereo not given)
- Population Apoptotic (%) [1]: 37% and 50%
- Population Fragmented Nuclei (%) [1]: 26% and 32%
- Population Healthy Nuclei (%) [1]: 49% and 41%
- Population Hoechst High Intensity Objects (%) [1]: 6% and 2%
- Population Membrane Permeable-Phenotype (%) [1]: 1% and 9%
- Population Mitochondria Different-Phenotype (%) [1]: 15% and 7%
- Population Mitotic Cells (%) [1]: 62% and 50%
- Population Normal (%) [1]: 93% and 97%
- Population Pyknosed Nuclei (%) [1]: 24% and 25%
- Population Tubulin-Different-Phenotype (%) [1]: 65% and 74%
- Total Cell Count [1]: 126 and 135
- Population Apoptotic (%) [2]: 58% and 66%
- Population Fragmented Nuclei (%) [2]: 25% and 34%
- Population Healthy Nuclei (%) [2]: 57% and 50%
- Population Hoechst High Intensity Objects (%) [2]: 5%
- Population Membrane Permeable-Phenotype (%) [2]: 0%
- Population Mitochondria Different-Phenotype (%) [2]: 78% and 36%
- Population Mitotic Cells (%) [2]: 41% and 33%
- Population Normal (%) [2]: 94%
- Population Pyknosed Nuclei (%) [2]: 17% and 14%
- Population Tubulin-Different-Phenotype (%) [2]: 95% and 92%
- Total Cell Count [2]: 220 and 242
- Population Apoptotic (%) [3]: 52% and 37%
- Population Fragmented Nuclei (%) [3]: 29% and 33%
- Population Healthy Nuclei (%) [3]: 52% and 43%
- Population Hoechst High Intensity Objects (%) [3]: 6% and 3%
- Population Membrane Permeable-Phenotype (%) [3]: 0% and 3%
- Population Mitochondria Different-Phenotype (%) [3]: 21% and 11%
- Population Mitotic Cells (%) [3]: 47% and 62%
- Population Normal (%) [3]: 93% and 96%
- Population Pyknosed Nuclei (%) [3]: 18% and 23%
- Population Tubulin-Different-Phenotype (%) [3]: 40% and 64%
- Total Cell Count [3]: 133 and 130
- Population Apoptotic (%) [4]: 90% and 66%
- Population Fragmented Nuclei (%) [4]: 22% and 33%
- Population Healthy Nuclei (%) [4]: 66% and 56%
- Population Hoechst High Intensity Objects (%) [4]: 7% and 3%
- Population Membrane Permeable-Phenotype (%) [4]: 0%
- Population Mitochondria Different-Phenotype (%) [4]: 81% and 51%
- Population Normal (%) [4]: 92% and 96%
- Population Pyknosed Nuclei (%) [4]: 11% and 9%
- Population Tubulin-Different-Phenotype (%) [4]: 98% and 90%
- Total Cell Count [4]: 211 and 258
- Population Apoptotic (%) [5]: 61% and 44%
- Population Fragmented Nuclei (%) [5]: 26% and 33%
- Population Healthy Nuclei (%) [5]: 56% and 45%
- Population Hoechst High Intensity Objects (%) [5]: 6% and 1%
- Population Membrane Permeable-Phenotype (%) [5]: 2% and 0%
- Population Mitochondria Different-Phenotype (%) [5]: 17% and 12%
- Population Mitotic Cells (%) [5]: 38% and 56%
- Population Normal (%) [5]: 93% and 98%
- Population Pyknosed Nuclei (%) [5]: 17% and 20%
- Population Tubulin-Different-Phenotype (%) [5]: 69% and 64%
- Total Cell Count [5]: 132 and 124
- Population Apoptotic (%) [6]: 91% and 68%
- Population Fragmented Nuclei (%) [6]: 25% and 38%
- Population Healthy Nuclei (%) [6]: 61% and 53%
- Population Hoechst High Intensity Objects (%) [6]: 8% and 4%
- Population Membrane Permeable-Phenotype (%) [6]: 0% and 2%
- Population Mitochondria Different-Phenotype (%) [6]: 82% and 33%
- Population Normal (%) [6]: 91% and 95%
- Population Pyknosed Nuclei (%) [6]: 12% and 8%
- Population Tubulin-Different-Phenotype (%) [6]: 97% and 83%
- Total Cell Count [6]: 195 and 281

Reference: ChEMBL document CHEMBL5724801, “EUbOPEN Chemogenomics Library - Multiplex” (2024)
